Data on eight molecules can be found in ChEMBL document CHEMBL1909556, “Synthesis and properties of novel 2'-O-alkoxymethyl-modified nucleic acids” (Bioorg Med Chem Lett, 2011).

The term ΔTm denotes the change in melting temperature against a reference sample.

In data set [1] the test system is Nucleic Acid. As to the kind of experiment: Binding affinity to A12 RNA assessed as change in melting temperature at 2 uM compound at pH 7. Type of data set: nucleic-acid assay.
Data set [2] can be described thus: Nuclease stability of compound assessed as snake venom phosphodiesterase-mediated degradation at 10 uM after 2 hrs by RP-HPLC analysis. It counts as physicochemical. Summed up: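 Snake venom phosphodiesterase digestion at 4 × 10^-4 units/ml of 10 μM oligoribonucleotide for 2 h. Buffer was 50 mM Tris-HCl pH 8.5 with 72 mM NaCl and 14 mM MgCl2. The degradation ratio was estimated by reversed-phase HPLC.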

The test system of data set [3] is Nucleic Acid. Kind of data set: Binding affinity to dA12 DNA assessed as change in melting temperature at 2 uM compound at pH 7. It counts as nucleic-acid assay.

The source made the active and inactive calls. No cut-off for these calls is given here.

`O=c1ccn([C@@H]2O[C@H](COP(=O)(O)O[C@H]3[C@@H](O)[C@H](n4ccc(=O)[nH]c4=O)O[C@@H]3COP(=O)(O)O[C@H]3[C@@H](O)[C@H](n4ccc(=O)[nH]c4=O)O[C@@H]3COP(=O)(O)O[C@H]3[C@@H](O)[C@H](n4ccc(=O)[nH]c4=O)O[C@@H]3COP(=O)(O)O[C@H]3[C@@H](O)[C@H](n4ccc(=O)[nH]c4=O)O[C@@H]3COP(=O)(O)O[C@H]3[C@@H](O)[C@H](n4ccc(=O)[nH]c4=O)O[C@@H]3COP(=O)(O)O[C@H]3[C@@H](O)[C@H](n4ccc(=O)[nH]c4=O)O[C@@H]3COP(=O)(O)O[C@H]3[C@@H](O)[C@H](n4ccc(=O)[nH]c4=O)O[C@@H]3COP(=O)(O)O[C@H]3[C@@H](O)[C@H](n4ccc(=O)[nH]c4=O)O[C@@H]3COP(=O)(O)O[C@H]3[C@@H](O)[C@H](n4ccc(=O)[nH]c4=O)O[C@@H]3COP(=O)(O)O[C@H]3[C@@H](O)[C@H](n4ccc(=O)[nH]c4=O)O[C@@H]3COP(=O)(O)O[C@H]3[C@@H](O)[C@H](n4ccc(=O)[nH]c4=O)O[C@@H]3CO)[C@@H](O)[C@H]2O)c(=O)[nH]1`: the ΔTm in data set [1] came out at 0 °C.

For the molecule `N#CCCOCO[C@@H]1[C@H](O)[C@@H](COP(=O)(O)O[C@H]2[C@@H](OCOCCC#N)[C@H](n3ccc(=O)[nH]c3=O)O[C@@H]2COP(=O)(O)O[C@H]2[C@@H](OCOCCC#N)[C@H](n3ccc(=O)[nH]c3=O)O[C@@H]2COP(=O)(O)O[C@H]2[C@@H](OCOCCC#N)[C@H](n3ccc(=O)[nH]c3=O)O[C@@H]2COP(=O)(O)O[C@H]2[C@@H](OCOCCC#N)[C@H](n3ccc(=O)[nH]c3=O)O[C@@H]2COP(=O)(O)O[C@H]2[C@@H](OCOCCC#N)[C@H](n3ccc(=O)[nH]c3=O)O[C@@H]2COP(=O)(O)O[C@H]2[C@@H](OCOCCC#N)[C@H](n3ccc(=O)[nH]c3=O)O[C@@H]2COP(=O)(O)O[C@H]2[C@@H](OCOCCC#N)[C@H](n3ccc(=O)[nH]c3=O)O[C@@H]2COP(=O)(O)O[C@H]2[C@@H](OCOCCC#N)[C@H](n3ccc(=O)[nH]c3=O)O[C@@H]2COP(=O)(O)O[C@H]2[C@@H](OCOCCC#N)[C@H](n3ccc(=O)[nH]c3=O)O[C@@H]2COP(=O)(O)O[C@H]2[C@@H](OCOCCC#N)[C@H](n3ccc(=O)[nH]c3=O)O[C@@H]2COP(=O)(O)O[C@H]2[C@@H](OCOCCC#N)[C@H](n3ccc(=O)[nH]c3=O)O[C@@H]2CO)O[C@H]1n1ccc(=O)[nH]c1=O`, in data set [2], the Stability result was “Stable”. In data set [1], the ΔTm worked out at 2.8 °C.

As for `O=c1ccn([C@@H]2O[C@H](COP(=O)(O)O[C@H]3[C@@H](OCOCC(Cl)(Cl)Cl)[C@H](n4ccc(=O)[nH]c4=O)O[C@@H]3COP(=O)(O)O[C@H]3[C@@H](OCOCC(Cl)(Cl)Cl)[C@H](n4ccc(=O)[nH]c4=O)O[C@@H]3COP(=O)(O)O[C@H]3[C@@H](OCOCC(Cl)(Cl)Cl)[C@H](n4ccc(=O)[nH]c4=O)O[C@@H]3COP(=O)(O)O[C@H]3[C@@H](OCOCC(Cl)(Cl)Cl)[C@H](n4ccc(=O)[nH]c4=O)O[C@@H]3COP(=O)(O)O[C@H]3[C@@H](OCOCC(Cl)(Cl)Cl)[C@H](n4ccc(=O)[nH]c4=O)O[C@@H]3COP(=O)(O)O[C@H]3[C@@H](OCOCC(Cl)(Cl)Cl)[C@H](n4ccc(=O)[nH]c4=O)O[C@@H]3COP(=O)(O)O[C@H]3[C@@H](OCOCC(Cl)(Cl)Cl)[C@H](n4ccc(=O)[nH]c4=O)O[C@@H]3COP(=O)(O)O[C@H]3[C@@H](OCOCC(Cl)(Cl)Cl)[C@H](n4ccc(=O)[nH]c4=O)O[C@@H]3COP(=O)(O)O[C@H]3[C@@H](OCOCC(Cl)(Cl)Cl)[C@H](n4ccc(=O)[nH]c4=O)O[C@@H]3COP(=O)(O)O[C@H]3[C@@H](OCOCC(Cl)(Cl)Cl)[C@H](n4ccc(=O)[nH]c4=O)O[C@@H]3COP(=O)(O)O[C@H]3[C@@H](OCOCC(Cl)(Cl)Cl)[C@H](n4ccc(=O)[nH]c4=O)O[C@@H]3CO)[C@@H](O)[C@H]2OCOCC(Cl)(Cl)Cl)c(=O)[nH]1`, the Stability entry in data set [2] was “Unstable”. The ΔTm in data set [1] was -0.8 °C.

With `CCOCO[C@@H]1[C@H](O)[C@@H](COP(=O)(O)O[C@H]2[C@@H](OCOCC)[C@H](n3ccc(=O)[nH]c3=O)O[C@@H]2COP(=O)(O)O[C@H]2[C@@H](OCOCC)[C@H](n3ccc(=O)[nH]c3=O)O[C@@H]2COP(=O)(O)O[C@H]2[C@@H](OCOCC)[C@H](n3ccc(=O)[nH]c3=O)O[C@@H]2COP(=O)(O)O[C@H]2[C@@H](OCOCC)[C@H](n3ccc(=O)[nH]c3=O)O[C@@H]2COP(=O)(O)O[C@H]2[C@@H](OCOCC)[C@H](n3ccc(=O)[nH]c3=O)O[C@@H]2COP(=O)(O)O[C@H]2[C@@H](OCOCC)[C@H](n3ccc(=O)[nH]c3=O)O[C@@H]2COP(=O)(O)O[C@H]2[C@@H](OCOCC)[C@H](n3ccc(=O)[nH]c3=O)O[C@@H]2COP(=O)(O)O[C@H]2[C@@H](OCOCC)[C@H](n3ccc(=O)[nH]c3=O)O[C@@H]2COP(=O)(O)O[C@H]2[C@@H](OCOCC)[C@H](n3ccc(=O)[nH]c3=O)O[C@@H]2COP(=O)(O)O[C@H]2[C@@H](OCOCC)[C@H](n3ccc(=O)[nH]c3=O)O[C@@H]2COP(=O)(O)O[C@H]2[C@@H](OCOCC)[C@H](n3ccc(=O)[nH]c3=O)O[C@@H]2CO)O[C@H]1n1ccc(=O)[nH]c1=O`, in data set [2], the Stability result is on record as “Unstable”. In addition, in data set [1], the ΔTm is -2.5 °C.

As to `O=c1ccn([C@@H]2O[C@H](COP(=O)(O)O[C@H]3[C@@H](OCOCC(Cl)Cl)[C@H](n4ccc(=O)[nH]c4=O)O[C@@H]3COP(=O)(O)O[C@H]3[C@@H](OCOCC(Cl)Cl)[C@H](n4ccc(=O)[nH]c4=O)O[C@@H]3COP(=O)(O)O[C@H]3[C@@H](OCOCC(Cl)Cl)[C@H](n4ccc(=O)[nH]c4=O)O[C@@H]3COP(=O)(O)O[C@H]3[C@@H](OCOCC(Cl)Cl)[C@H](n4ccc(=O)[nH]c4=O)O[C@@H]3COP(=O)(O)O[C@H]3[C@@H](OCOCC(Cl)Cl)[C@H](n4ccc(=O)[nH]c4=O)O[C@@H]3COP(=O)(O)O[C@H]3[C@@H](OCOCC(Cl)Cl)[C@H](n4ccc(=O)[nH]c4=O)O[C@@H]3COP(=O)(O)O[C@H]3[C@@H](OCOCC(Cl)Cl)[C@H](n4ccc(=O)[nH]c4=O)O[C@@H]3COP(=O)(O)O[C@H]3[C@@H](OCOCC(Cl)Cl)[C@H](n4ccc(=O)[nH]c4=O)O[C@@H]3COP(=O)(O)O[C@H]3[C@@H](OCOCC(Cl)Cl)[C@H](n4ccc(=O)[nH]c4=O)O[C@@H]3COP(=O)(O)O[C@H]3[C@@H](OCOCC(Cl)Cl)[C@H](n4ccc(=O)[nH]c4=O)O[C@@H]3COP(=O)(O)O[C@H]3[C@@H](OCOCC(Cl)Cl)[C@H](n4ccc(=O)[nH]c4=O)O[C@@H]3CO)[C@@H](O)[C@H]2OCOCC(Cl)Cl)c(=O)[nH]1`, the Stability result in data set [2] is “Unstable”. Further, the result in data set [3] was inactive. In data set [1], the ΔTm was found to be 10.8 °C.

Take `O=c1ccn([C@@H]2O[C@H](COP(=O)(O)O[C@H]3[C@@H](OCOCCCl)[C@H](n4ccc(=O)[nH]c4=O)O[C@@H]3COP(=O)(O)O[C@H]3[C@@H](OCOCCCl)[C@H](n4ccc(=O)[nH]c4=O)O[C@@H]3COP(=O)(O)O[C@H]3[C@@H](OCOCCCl)[C@H](n4ccc(=O)[nH]c4=O)O[C@@H]3COP(=O)(O)O[C@H]3[C@@H](OCOCCCl)[C@H](n4ccc(=O)[nH]c4=O)O[C@@H]3COP(=O)(O)O[C@H]3[C@@H](OCOCCCl)[C@H](n4ccc(=O)[nH]c4=O)O[C@@H]3COP(=O)(O)O[C@H]3[C@@H](OCOCCCl)[C@H](n4ccc(=O)[nH]c4=O)O[C@@H]3COP(=O)(O)O[C@H]3[C@@H](OCOCCCl)[C@H](n4ccc(=O)[nH]c4=O)O[C@@H]3COP(=O)(O)O[C@H]3[C@@H](OCOCCCl)[C@H](n4ccc(=O)[nH]c4=O)O[C@@H]3COP(=O)(O)O[C@H]3[C@@H](OCOCCCl)[C@H](n4ccc(=O)[nH]c4=O)O[C@@H]3COP(=O)(O)O[C@H]3[C@@H](OCOCCCl)[C@H](n4ccc(=O)[nH]c4=O)O[C@@H]3COP(=O)(O)O[C@H]3[C@@H](OCOCCCl)[C@H](n4ccc(=O)[nH]c4=O)O[C@@H]3CO)[C@@H](O)[C@H]2OCOCCCl)c(=O)[nH]1`: the Stability result in data set [2] is reported as “Unstable”. Moreover, the result in data set [3] was inactive. Moreover, in data set [1], the ΔTm was 11 °C.

Regarding `O=c1ccn([C@@H]2O[C@H](COP(=O)(O)O[C@H]3[C@@H](OCOCC(F)F)[C@H](n4ccc(=O)[nH]c4=O)O[C@@H]3COP(=O)(O)O[C@H]3[C@@H](OCOCC(F)F)[C@H](n4ccc(=O)[nH]c4=O)O[C@@H]3COP(=O)(O)O[C@H]3[C@@H](OCOCC(F)F)[C@H](n4ccc(=O)[nH]c4=O)O[C@@H]3COP(=O)(O)O[C@H]3[C@@H](OCOCC(F)F)[C@H](n4ccc(=O)[nH]c4=O)O[C@@H]3COP(=O)(O)O[C@H]3[C@@H](OCOCC(F)F)[C@H](n4ccc(=O)[nH]c4=O)O[C@@H]3COP(=O)(O)O[C@H]3[C@@H](OCOCC(F)F)[C@H](n4ccc(=O)[nH]c4=O)O[C@@H]3COP(=O)(O)O[C@H]3[C@@H](OCOCC(F)F)[C@H](n4ccc(=O)[nH]c4=O)O[C@@H]3COP(=O)(O)O[C@H]3[C@@H](OCOCC(F)F)[C@H](n4ccc(=O)[nH]c4=O)O[C@@H]3COP(=O)(O)O[C@H]3[C@@H](OCOCC(F)F)[C@H](n4ccc(=O)[nH]c4=O)O[C@@H]3COP(=O)(O)O[C@H]3[C@@H](OCOCC(F)F)[C@H](n4ccc(=O)[nH]c4=O)O[C@@H]3COP(=O)(O)O[C@H]3[C@@H](OCOCC(F)F)[C@H](n4ccc(=O)[nH]c4=O)O[C@@H]3CO)[C@@H](O)[C@H]2OCOCC(F)F)c(=O)[nH]1`, the ΔTm in data set [1] stood at 3.5 °C.

Regarding `O=c1ccn([C@@H]2O[C@H](COP(=O)(O)O[C@H]3[C@@H](OCOCC(F)(F)F)[C@H](n4ccc(=O)[nH]c4=O)O[C@@H]3COP(=O)(O)O[C@H]3[C@@H](OCOCC(F)(F)F)[C@H](n4ccc(=O)[nH]c4=O)O[C@@H]3COP(=O)(O)O[C@H]3[C@@H](OCOCC(F)(F)F)[C@H](n4ccc(=O)[nH]c4=O)O[C@@H]3COP(=O)(O)O[C@H]3[C@@H](OCOCC(F)(F)F)[C@H](n4ccc(=O)[nH]c4=O)O[C@@H]3COP(=O)(O)O[C@H]3[C@@H](OCOCC(F)(F)F)[C@H](n4ccc(=O)[nH]c4=O)O[C@@H]3COP(=O)(O)O[C@H]3[C@@H](OCOCC(F)(F)F)[C@H](n4ccc(=O)[nH]c4=O)O[C@@H]3COP(=O)(O)O[C@H]3[C@@H](OCOCC(F)(F)F)[C@H](n4ccc(=O)[nH]c4=O)O[C@@H]3COP(=O)(O)O[C@H]3[C@@H](OCOCC(F)(F)F)[C@H](n4ccc(=O)[nH]c4=O)O[C@@H]3COP(=O)(O)O[C@H]3[C@@H](OCOCC(F)(F)F)[C@H](n4ccc(=O)[nH]c4=O)O[C@@H]3COP(=O)(O)O[C@H]3[C@@H](OCOCC(F)(F)F)[C@H](n4ccc(=O)[nH]c4=O)O[C@@H]3COP(=O)(O)O[C@H]3[C@@H](OCOCC(F)(F)F)[C@H](n4ccc(=O)[nH]c4=O)O[C@@H]3CO)[C@@H](O)[C@H]2OCOCC(F)(F)F)c(=O)[nH]1`, in data set [1], the ΔTm is 4.5 °C.
